From the RNAGym collection of RNA variant scans (doi:10.1126/science.aae0568)
Fewer inactive variants are shown than the library holds.

B1: tRNA (parent)
chain: GUUCCGUUGGCGUAAUGGUAACGCGUCUCCCUCCUAAGGAGAAGACUGCGGGUUCGAGUCCCGUACGGAACG

Variants of: B1
Assay: yeast fitness relative to wild type (ratio to wild type); higher = fitter; tRNA-Arg(CCU), competitive growth, 37 C, YPD
Outline: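 Variants of the tRNA-Arg(CCU) gene were chemically synthesised with a 3% per-site mutation rate across 69 sites and placed at the native genomic locus in Saccharomyces cerevisiae. Six parallel replicates of the pooled strains were competed in YPD at 37°C for 24 hours, and gene amplicons from the start and end populations were read by 100-nucleotide paired-end sequencing. Darwinian fitness relative to wild type was derived from changes in genotype frequencies. Genotypes required ≥ 100 starting reads, and estimates < 0.5 were set to 0.5.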

| Variant | yeast fitness |
| --- | --- |
| GUUCCGUUGGUGUAAUGGUAACGCGUCUCCCUCCUAAGGAGAAGUCUGCGGGUUCGAGUCCCGUCCGGAACG | 0.733 |
| GUUCCGUUGGUGUAAUGGUAACGCGUCUCCCUCCUAAGGAGAAGACUGCGGGUUCGCGUCCCGUACGGAACG | 0.622 |
| GUUCCGUUGGUGUAAUGGUAACGCGUCUCCCUCCUAAGGAGAAGACUGCGGGUUCGGGUCCCGUACGGAACG | 0.816 |
| GUUCCGUUGGUGUAAUGGUAACGCGUCUCCCUCCUAAGGAGAAGUCUGCGGGUUCGAGUCCCGUACGGUACG | 0.915 |
| GUUCCGUUGGUGUAAUGGUAACGCGUCUCCCUCCUAAGGAGAAGUCUGCGGGUUCGAGUCCCGUACGGCACG | 0.874 |
| GUUCCGUUGGUGUAAUGGUAACGCGUCUCCCUCCUAAGGAGAAGACUGCGGGUUCGAGUCCCGUUCGGAGCG | 0.696 |
| GUUCCGUUGGUGUAAUGGUAACGCGUCUCCCUCCUAAGGAGAAGACUGCGGGUUCGAGUCCCGUACGGCUCG | 0.814 |
| GUUCCGUUGGUGUAAUGGUAACGCGUCUCCCUCCUAAGGAGAAGACUGCGGGUUCGAGUCCCGUGCGGAUCG | 0.606 |
| GUUCCGUUGGUGUAAUGGUAACGCGUCUCCCUCCUAAGGAGAAGUCUGCGGGCUCGAGUCCCGUACGGAACG | 0.66 |
| GUUCCGUUGGUGUAAUGGUAACGCGUCUCCCUCCUAAGGAGAAGUCUGCGGGUGCGAGUCCCGUACGGAACG | ≤ 0.5 |
| GUUCCGUUGGUGUAAUGGUAACGCGUCUCCCUCCUAAGGAGAAGACUGCGGGUUCGAGUCCCGUUCGGAACG | 0.923 |
| GUUCCGUUGGUGUAAUGGUAACGCGUCUCCCUCCUAAGGAGAAGACUGCGGGUUCGAGUCCCGUCCGGAACG | 0.933 |
| GUUCCGUUGGUGUAAUGGUAACGCGUCUCCCUCCUAAGGAGAAGACUGCGGGUUCGAGUCCCGUGCGGAACG | 0.935 |
| GUUCCGUUGGUGUAAUGGUAACGCGUCUCCCUCCUAAGGAGAAGUCUGGGGGUUCGAGUCCCGUUCGGAACG | ≤ 0.5 |
| GUUCCGUUGGUGUAAUGGUAACGCGUCUCCCUCCUAAGGAGAAGACUGCGGGUUCGAGUCCCGUACGGUACG | 0.949 |
| GUUCCGUUGGUGUAAUGGUAAGGCGUCUCCCUCCUGAGGAGAAGACUGCGGGUUCGAGUCCCGUUCGGAACG | 0.554 |
| GUUCCGUUGGUGUAAUGGUAAGGCGUCUCCCUCCUACGGAGGAAACUGCGGGUUCGAGUCCCGUACGGAACG | ≤ 0.5 |
| GUUCCGUUGGUGUAAUGGUAAAGGGUCUCCCUCCUGAGCAGAAGACUGCGGGUUUGAGUCCCGUAUGGAACG | ≤ 0.5 |
| GUUCCGUUGGUGUAAUGGUAACGCGUCUCCCUCCUAAGGAGAAGACUGCGGGUUCGGGUCUCGUACGGAACG | ≤ 0.5 |

| Variant | yeast fitness |
| --- | --- |
| GUUCCGUUGGUGUAAUGGUAACGCGUCUCCCUCCUAAGGAGAAGACUGCGGGUUCGGGUCACGUACGGAACG | ≤ 0.5 |
| GUUCCGUUGGUGUAAUGGUAAGGCGUCUCCCUCCUAAGGAGGAGACUGCGGGUUCGAGCCCCGUACGGAACG | ≤ 0.5 |
| GUUCCGUUGGUGUAAUGGUAAGGCGUCUCCCUCCUAAGGAGAAGACUGCGGGUUCGUGUCCCGUACGGAACG | ≤ 0.5 |
| GUUCCGUUGGUGUAAUGGUAAGGCGUCUCCCUCCUAAGGAGAAGACUGCGGGUUCGGGUCCCGUACGGAACG | 0.586 |
| GUUCCGUUGGUGUAAUGGUAACGCGUCUCCCUCCUAAGGAGAAGACUGCGGGUUCGGGUCCCGUACGGUACG | 0.718 |
| GUUCCGUUGGUGUAAUGGUAACGCGUCUCCCUCCUAAGGAGAAGACUGCGGGUUCGCGUCCCAUACGGAACG | ≤ 0.5 |
| GUUCCGUUGGUGUAAUGGUAACGCGUCUCCCUCCUAAGGAGAAGACUGCGGGUUCGGGCCCCGUACAGAACG | ≤ 0.5 |
| GUUCCGUUGGUGUAAUGGUAAAGCGUCUGCCUUCUAAGGAGAAGACUGCGGGUUCGAGUCCCGUACGGAACG | 0.519 |
| GUUCCGUUGGUGUAAUGGUAAGGCGUCUCCCUCCUAAGGAGAAGACUGCGGGUUCGAGUCCCGUACGGAACG | 0.875 |
| GUUCCGUUGGUGUAAUGGUAAAGCGUCUGCCUUCUAAGGAGAAGACUGCGGGUUCCAGUCCCGUACGGAACG | ≤ 0.5 |
| GUUCCGUUGGUGUAAUGGUAACGCGUCUCCCUCCUAAGGAGAAGACUGCGGGUUCGAGUCCCGUUCGCAACG | 0.592 |
| GUUCCGUUGGUGUAAUGGUAACGCGUCUCCCUCCUAAGGAGAAGACUGCGGGUUCGAGUCCCGUUAGGAACG | ≤ 0.5 |
| GUUCCGUUGGUGUAAUGGUAAGGCGUCUCCCUCCUAAGGCAAAGACAGCGGGCUCGAGUCCCGUACCGAACG | ≤ 0.5 |
| GUUCCGUUGGUGUAAUGGUAACGCGUCUCCCUCCUAAGGAGAAGACUGCGGGUUCGAGUCCCGUACGGAUCG | 0.88 |
| GUUCCGUUGGUGUAAUGGUAACGCGUCUCCCUCCUAAGGAGAAGACUGCGGGUUCGAGUCCCGUACGGACCG | 0.898 |
| GUUCCGUUGGUGUAAUGGUAACGCGUCUCCCUCCUAAGGAGAAGACUGCGGGUUCGAGUCCCGUUCGGCACG | 0.588 |
| GUUCCGUUGGUGUAAUGGUAACGCGUCUCCCUCCUAAGGAGAAGACUGCGGGUUCGCGUUCCGUACCGAACG | 0.589 |
| GUUCCGUUGGUGUAAUGGUAAGGCGUCUCCCUCCUAAGGAGAAGACUGCGGGUUCGAGUCCCGUGCGGAACG | 0.731 |
| GUUCCGUUGGUGUAAUGGUAACGCGUCUCCCUCCUAAGGAGAAGUCUGCGGGUUCGAGUCCCGUACGGACCG | 1.06 |
